Data as given in ChEMBL document CHEMBL3856208, “Lupane and 18α-oleanane derivatives substituted in the position 2, their cytotoxicity and influence on cancer cells” (Eur J Med Chem, 2016).

Test: Cytotoxicity against human CCRF-CEM cells after 72 hrs by MTS assay
Assay type: functional, cell-based
Procedure, shortened: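 Cells seeded at 25000–35000 cells/mL, compounds from DMSO dosed at time zero as four-fold dilutions. Exposure 72 h at 37 °C, 5% CO2, with MTS added for 1–4 h and OD read at 490 nm. Survival expressed as % of mean control OD, with IC50 from dose-response curves. Run as technical duplicates in at least three biological replicates.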

SMILES | IC50
COC(=O)CCC(=O)N[C@@H]1C[C@]2(C)[C@H]3CC[C@@H]4[C@H]5[C@H]6OC[C@@]5(CCC6(C)C)CC[C@@]4(C)[C@]3(C)CC[C@H]2C(C)(C)[C@H]1O | > 50 µM
CC1(C)CC[C@]23CC[C@]4(C)[C@H](CC[C@@H]5[C@@]6(C)CCC(=O)C(C)(C)[C@@H]6CC[C@]54C)[C@H]2[C@H]1OC3 | > 50 µM
CC1(C)CC[C@]23CC[C@]4(C)[C@H](CC[C@@H]5[C@@]6(C)CC[C@H](O)C(C)(C)[C@@H]6CC[C@]54C)[C@H]2[C@H]1OC3 [ALLOBETULIN] | > 50 µM
C=C(C)[C@@H]1CC[C@]2(CO)CC[C@]3(C)[C@H](CC[C@@H]4[C@@]5(C)CC[C@H](O)C(C)(C)[C@@H]5CC[C@]43C)[C@@H]12 [BETULIN] | > 50 µM
CC1(C)CC[C@]23CC[C@]4(C)[C@H](CC[C@@H]5[C@@]6(C)CC([N+](=O)[O-])=C(O)C(C)(C)[C@@H]6CC[C@]54C)[C@H]2[C@H]1OC3 | > 50 µM
CC1(C)CC[C@]23CC[C@]4(C)[C@H](CC[C@@H]5[C@@]6(C)CC(N=[N+]=[N-])C(=O)C(C)(C)[C@@H]6CC[C@]54C)[C@H]2[C@H]1OC3 (some centres not stated) | > 50 µM
CC1(C)CC[C@]23CC[C@]4(C)[C@H](CC[C@@H]5[C@@]6(C)C[C@@H](N=[N+]=[N-])[C@H](O)C(C)(C)[C@@H]6CC[C@]54C)[C@H]2[C@H]1OC3 | > 50 µM
CC1(C)CC[C@]23CC[C@]4(C)[C@H](CC[C@@H]5[C@@]6(C)C=C(NC7=C[C@]8(C)[C@H]9CC[C@@H]%10[C@@H]%11[C@H]%12OC[C@@]%11(CCC%12(C)C)CC[C@@]%10(C)[C@]9(C)CC[C@H]8C(C)(C)C7=O)C(=O)C(C)(C)[C@@H]6CC[C@]54C)[C@H]2[C@H]1OC3 | > 50 µM
CC(C)[C@@H]1CC[C@]2(C(=O)O)CC[C@]3(C)[C@H](CC[C@@H]4[C@@]5(C)C=C(O)C(=O)C(C)(C)[C@@H]5CC[C@]43C)[C@@H]12 | 6 µM
COC(=O)CCC(=O)N[C@H]1C[C@]2(C)[C@H]3CC[C@@H]4[C@H]5[C@H]6OC[C@@]5(CCC6(C)C)CC[C@@]4(C)[C@]3(C)CC[C@H]2C(C)(C)[C@H]1O | > 50 µM
CC(=O)N[C@@H]1C[C@]2(C)[C@H]3CC[C@@H]4[C@H]5[C@H]6OC[C@@]5(CCC6(C)C)CC[C@@]4(C)[C@]3(C)CC[C@H]2C(C)(C)[C@H]1OC(C)=O | > 50 µM
CC1(C)CC[C@]23CC[C@]4(C)[C@H](CC[C@@H]5[C@@]6(C)C=C(N)C(=O)C(C)(C)[C@@H]6CC[C@]54C)[C@H]2[C@H]1OC3 | > 50 µM
CC(C)[C@@H]1CC[C@]2(C(=O)O)CC[C@]3(C)[C@H](CC[C@@H]4[C@@]5(C)CC(Br)C(=O)C(C)(C)[C@@H]5CC[C@]43C)[C@@H]12 (some centres not stated) | 2 µM
CC1(C)CC[C@]23CC[C@]4(C)[C@H](CC[C@@H]5[C@@]6(C)CC7=C(OCCS7)C(C)(C)[C@@H]6CC[C@]54C)[C@H]2[C@H]1OC3 | > 50 µM
CC1(C)CC[C@]23CC[C@]4(C)[C@H](CC[C@@H]5[C@@]6(C)C[C@H](N=[N+]=[N-])[C@H](O)C(C)(C)[C@@H]6CC[C@]54C)[C@H]2[C@H]1OC3 | > 50 µM
CC1(C)CC[C@]23CC[C@]4(C)[C@H](CC[C@@H]5[C@@]6(C)C[C@H](NC(=O)CCC(=O)O)[C@H](O)C(C)(C)[C@@H]6CC[C@]54C)[C@H]2[C@H]1OC3 | > 50 µM
CC1(C)CC[C@]23CC[C@]4(C)[C@H](CC[C@@H]5[C@@]6(C)CC([N+](=O)[O-])([N+](=O)[O-])C(=O)C(C)(C)[C@@H]6CC[C@]54C)[C@H]2[C@H]1OC3 | > 50 µM
